Laboratory results as given in ChEMBL document CHEMBL4196017, “Design, synthesis and identification of silicon-containing HCV NS5A inhibitors with pan-genotype activity” (Eur J Med Chem, 2018).

Columns and labels:
[1] = Metabolic stability in human liver microsomes assessed as parent compound remaining at 0.2 uM preincubated for 5 mins followed by NADPH addition measured up to 60 mins by UPLC-MS/MS analysis; format: ADME, microsome; settings: read-out: Stability
How it was run: (§1)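 Pooled mouse, rat or human liver microsomes 0.2 mg/mL with 1 mM NADPH, 5 mM MgCl2, 100 mM potassium phosphate pH 7.4 and 0.2 µM compound; 5-min preincubation at 37 °C, NADPH start, sampled at 5, 15, 30, 60 min; ice-cold acetonitrile stop; UPLC-MS/MS; percent parent remaining at 60 min.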

[2] = AUC (0 to t) in mouse at 10 mg/kg, ig administered as single dose by UPLC-MS/MS analysis; format: ADME, organism-based; settings: in vivo, po
How it was run: (§2)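 Adult male mice (12 h light-dark, 22 °C, 55% humidity) fasted 12 h with free water, then given a single 10 mg/kg intragastric dose; plasma concentrations by UPLC-MS/MS; PK parameters calculated by software.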

[3] = Metabolic stability in mouse liver microsomes assessed as parent compound remaining at 0.2 uM preincubated for 5 mins followed by NADPH addition measured up to 60 mins by UPLC-MS/MS analysis; format: ADME, microsome; settings: read-out: Stability; how it was run: as §1
[4] = Half life in mouse at 10 mg/kg, ig administered as single dose by UPLC-MS/MS analysis; format: ADME, organism-based; settings: in vivo, po; how it was run: as §2
[5] = biological target: T1, Nonstructural protein 5A (Hepatitis C virus) (UniProt Q5L478); experiment: Potency index, ratio of ombitasvir IC50 to compound IC50 for inhibition of NS5A in HCV genotype 6a infected in human HuH7 replicon cells expressing HCV genotype 1b chimeric replicon; format: cell-based; settings: Hepatitis C virus subtype 6a
T1 sequence (whole entry): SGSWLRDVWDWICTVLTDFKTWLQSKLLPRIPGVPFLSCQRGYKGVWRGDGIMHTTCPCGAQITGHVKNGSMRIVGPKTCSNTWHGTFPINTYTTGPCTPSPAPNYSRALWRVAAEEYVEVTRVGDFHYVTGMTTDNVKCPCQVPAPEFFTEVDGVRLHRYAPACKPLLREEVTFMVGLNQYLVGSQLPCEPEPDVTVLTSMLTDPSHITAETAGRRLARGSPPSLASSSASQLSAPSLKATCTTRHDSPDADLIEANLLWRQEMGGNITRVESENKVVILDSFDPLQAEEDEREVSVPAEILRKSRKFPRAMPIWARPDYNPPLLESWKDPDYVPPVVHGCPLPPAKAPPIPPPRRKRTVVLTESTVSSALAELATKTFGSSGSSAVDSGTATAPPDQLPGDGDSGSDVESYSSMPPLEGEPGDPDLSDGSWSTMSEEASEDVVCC

[6] = Tmax in mouse at 10 mg/kg, ig administered as single dose by UPLC-MS/MS analysis; format: ADME, organism-based; settings: in vivo, po; how it was run: as §2
[7] = Metabolic stability in rat liver microsomes assessed as parent compound remaining at 0.2 uM preincubated for 5 mins followed by NADPH addition measured up to 60 mins by UPLC-MS/MS analysis; format: ADME, microsome; settings: read-out: Stability; how it was run: as §1
[8] = Cmax in mouse at 10 mg/kg, ig administered as single dose by UPLC-MS/MS analysis; format: ADME, organism-based; set-up: dose 10 mg/kg, route intragastric; settings: in vivo, po; how it was run: as §2
[9] = biological target: T1, Nonstructural protein 5A (Hepatitis C virus); experiment: Potency index, ratio of ombitasvir IC50 to compound IC50 for inhibition of NS5A in HCV genotype 3a infected in human HuH7 replicon cells expressing HCV genotype 1b chimeric replicon; format: cell-based; settings: Hepatitis C virus subtype 3a

SMILES	remaining at 1 h, 0.2 µM [1] [%]	AUC(0-t) [2] [ng·h/mL]	remaining at 1 h, 0.2 µM [3] [%]	half-life [4] [h]	Ratio IC50 [5]	Tmax [6] [h]	remaining at 1 h, 0.2 µM [7] [%]	Cmax [8] [ng/mL]	Ratio IC50 [9]
COC(=O)N[C@H](C(=O)N1CCC[C@H]1C(=O)Nc1ccc([C@@H]2CC[C@@H](c3ccc(NC(=O)[C@@H]4CCCN4C(=O)[C@@H](NC(=O)OC)C(C)C)cc3)N2c2ccc([Si](C)(C)C)cc2)cc1)C(C)C	99.2	2910	93.3	8.8	2.4	3	101	262	2.3
COC(=O)N[C@H](C(=O)N1CCC[C@H]1C(=O)Nc1ccc([C@@H]2CC[C@@H](c3ccc(NC(=O)[C@@H]4CCCN4C(=O)[C@@H](NC(=O)OC)C(C)C)cc3)N2c2ccc([Si](C)(C)C(C)(C)C)cc2)cc1)C(C)C	84.3	3520	92.1	34.7	3.7	3	87	211	7.2
